Activity calls are given as the source filed them. No cut-off for these calls is given here.
Legend:
[1] = target: T1, Bile acid receptor (Homo sapiens) (UniProt Q96RI1); test: Agonist activity at human Gal4-fused FXR assessed as luciferase activity at 0.03 to 10 uM by reporter gene assay; assay type: functional
T1 sequence (whole entry): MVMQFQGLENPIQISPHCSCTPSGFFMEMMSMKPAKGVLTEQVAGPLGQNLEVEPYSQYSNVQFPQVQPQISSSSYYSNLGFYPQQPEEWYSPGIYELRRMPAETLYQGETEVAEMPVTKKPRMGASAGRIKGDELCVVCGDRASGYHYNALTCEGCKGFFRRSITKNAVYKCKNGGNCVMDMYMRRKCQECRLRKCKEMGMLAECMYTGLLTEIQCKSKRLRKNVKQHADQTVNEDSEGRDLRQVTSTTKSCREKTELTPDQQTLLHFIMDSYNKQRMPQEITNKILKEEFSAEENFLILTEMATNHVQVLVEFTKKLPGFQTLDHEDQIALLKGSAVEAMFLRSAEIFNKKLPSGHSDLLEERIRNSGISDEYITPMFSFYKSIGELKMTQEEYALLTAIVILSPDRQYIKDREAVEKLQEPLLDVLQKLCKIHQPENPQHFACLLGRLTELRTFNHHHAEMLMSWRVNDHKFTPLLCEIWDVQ

[2] = system: Peritoneal macrophage cell; test: Inhibition of LPS-induced IL-1beta mRNA expression in LXRalpha-deficient C57BL/6J mouse peritoneal macrophages at 10 uM incubated for 6 hrs prior to LPS-challenge measured after 18 hrs by RT-PCR analysis; assay type: functional, cell-based
Outline: (§1)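 Thioglycollate-elicited peritoneal macrophages (wild-type C57BL/6J or LXRα-null, 8–10 weeks) were plated at 4 × 10⁶/well and pretreated with compound 6 h before LPS 100 ng/mL. Cells were harvested after 18 h. il-6 and il-1β mRNA were measured by real-time quantitative PCR, normalized to GAPDH.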

[3] = target: T2, Retinoic acid receptor RXR-alpha (Homo sapiens) (UniProt P19793); test: Agonist activity at human Gal4-fused RXRalpha assessed as luciferase activity at 0.1 to 10 uM by reporter gene assay; assay type: functional
T2 sequence (whole entry): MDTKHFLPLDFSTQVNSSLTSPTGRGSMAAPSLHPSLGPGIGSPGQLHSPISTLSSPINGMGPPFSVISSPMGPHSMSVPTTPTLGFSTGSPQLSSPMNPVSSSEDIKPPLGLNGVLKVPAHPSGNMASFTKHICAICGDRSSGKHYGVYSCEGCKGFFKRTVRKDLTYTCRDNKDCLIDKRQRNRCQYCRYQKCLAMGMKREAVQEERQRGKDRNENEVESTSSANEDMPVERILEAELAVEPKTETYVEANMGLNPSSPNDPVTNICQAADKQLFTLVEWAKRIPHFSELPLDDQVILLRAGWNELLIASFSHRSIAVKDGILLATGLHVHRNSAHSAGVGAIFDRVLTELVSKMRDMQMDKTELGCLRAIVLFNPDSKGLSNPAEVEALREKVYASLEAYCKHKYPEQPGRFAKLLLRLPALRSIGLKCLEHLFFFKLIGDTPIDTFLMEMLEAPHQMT

[4] = Transrepressional activity at LXR in C57BL/6J mouse peritoneal macrophages assessed as inhibition of LPS-induced IL-6 mRNA expression at 10 uM incubated for 6 hr prior to LPS-challenge measured after 18 hrs by RT-PCR analysis; outline: as §1
[5] = target: T2, Retinoic acid receptor RXR-alpha (Homo sapiens); test: Antagonist activity at human Gal4-fused RXRalpha assessed as inhibition of SR11215-induced luciferase activity at 0.1 to 10 uM by reporter gene assay; assay type: functional
[6] = target: T1, Bile acid receptor (Homo sapiens); test: Antagonist activity at human Gal4-fused FXR assessed as inhibition of chenodeoxycholic acid-induced luciferase activity at 0.03 to 10 uM by reporter gene assay; assay type: functional
[7] = target: T3, Oxysterols receptor LXR-alpha (Homo sapiens, UniProt Q13133); test: Transactivational agonist activity at human LXRalpha transfected in HEK293 cells coexpressing CMX-Gal4N-DRIP205 assessed as DRIP205 recruitment at 10 uM after 16 hrs by mammalian two-hybrid assay; assay type: cell-based; conditions: hek293, 16 h
T3 sequence (Q13133 whole entry): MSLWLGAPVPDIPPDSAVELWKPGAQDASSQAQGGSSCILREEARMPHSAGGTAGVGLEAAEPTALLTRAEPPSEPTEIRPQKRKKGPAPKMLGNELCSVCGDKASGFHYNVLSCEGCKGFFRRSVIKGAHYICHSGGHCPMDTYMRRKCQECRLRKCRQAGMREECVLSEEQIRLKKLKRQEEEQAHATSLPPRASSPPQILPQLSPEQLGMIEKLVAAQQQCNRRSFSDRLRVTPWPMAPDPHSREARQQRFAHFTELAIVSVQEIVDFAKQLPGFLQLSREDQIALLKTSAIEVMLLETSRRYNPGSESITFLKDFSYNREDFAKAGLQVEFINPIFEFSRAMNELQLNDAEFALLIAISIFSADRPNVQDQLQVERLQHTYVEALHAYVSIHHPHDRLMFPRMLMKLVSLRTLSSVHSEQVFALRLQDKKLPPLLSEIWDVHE
Outline: (§2)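 Mammalian two-hybrid in HEK293 cells by calcium phosphate cotransfection: CMX-VP16N-hLXRα, Gal4N-fused SRC1, DRIP205, NCoR or SMRT (15 ng), tk-MH100×4-luc (50 ng) and CMX-β-gal (10 ng). Compound or DMSO added 8 h after transfection for 16 h. Luciferase was normalized to β-galactosidase, in triplicate.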

[8] = target: T4, Oxysterols receptor LXR-alpha (Homo sapiens) (UniProt Q13133); test: Transactivational antagonist activity at human LXRalpha transfected in HEK293 cells coexpressing CMX-Gal4N-SMRT assessed as SMRT recruitment after 16 hrs by reporter gene assay; assay type: functional, cell-based; outline: as §2
T4 sequence (whole entry): T3 sequence (Q13133 whole entry)

[9] = Transrepressional activity at LXR in C57BL/6J mouse peritoneal macrophages assessed as inhibition of LPS-induced IL-1beta mRNA expression at 10 uM incubated for 6 hr prior to LPS-challenge measured after 18 hrs by RT-PCR analysis; outline: as §1
[10] = target: T4, Oxysterols receptor LXR-alpha (Homo sapiens); test: Transactivational antagonist activity at human LXRalpha transfected in HEK293 cells coexpressing CMX-Gal4N-NCoR assessed as NCoR recruitment after 16 hrs by reporter gene assay; assay type: functional, cell-based; outline: as §2
[11] = target: T3, Oxysterols receptor LXR-alpha; test: Transactivational agonist activity at human LXRalpha transfected in HEK293 cells expressing CMX-Gal4N assessed as luciferase activity at 30 uM after 16 hrs by reporter gene assay; assay type: cell-based; conditions: hek293, 16 h

- Activity [1]: inactive
- Activity [3]: inactive
- inhibition [4]: Active
- inhibition [5]: inactive
- inhibition [6]: inactive
- Activity [8]: Dose-dependent effect
- inhibition [9]: Active
- Activity [10]: Dose-dependent effect
- Activity [11]: Not Active
Compound: C=C1c2ccccc2C(=O)N(C)c2ccc(CC)cc21
- inhibition [2]: inactive
- Activity [7]: Non-toxic

Reference: ChEMBL document CHEMBL2169742, “Design, synthesis, and biological evaluation of novel transrepression-selective liver X receptor (LXR) ligands with 5,11-dihydro-5-methyl-11-methylene-6H-dibenz[b,e]azepin-6-one skeleton” (J Med Chem, 2012)
